Bioassay records (PubChem)
SENP8 block-1 = blocks human SENP8 cleavage of Nedd8 substrate; Q96LD8; recombinant SENP8, Nedd8 substrate fluorescence; inhibition, % at 20 µM; hit rate 0.64% among 360,000; in the data active = inhibition mostly above about 40%, no sharp cut-off; inactive = mostly below about 27%
SENP6 inh = blocks the human protease SENP6 | inhibition, % at 10 µM | Q9GZR1 | hit rate 1.8% among 330,000 | Recombinant SENP6 catalytic domain, aminoluciferin luminescence;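 active = inhibition above about 50% at the single tested dose, limit read from the data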;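 note: plate controls were DMSO wells with enzyme for no effect and DMSO wells lacking enzyme for full effect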
SENP8 block-2 = SENP8 protease inhibition. Q96LD8. purified SENP8, Z-RLRGG-aminoluciferin cleavage, luminescence. inhibition, % at 10 µM. hit rate 1.2% among 330,000; in the data active = inhibition above about 50%
SENP7 inh = inhibitors of human SENP7 protease. Q9BQF6. recombinant SENP7, Z-RLRGG-aminoluciferin luminescence, 40 min. inhibition, % at 5 µM. hit rate 1.5% among 330,000. AID 434973;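 active = inhibition above about 50% at the single test dose, limit read from the data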;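 note: plate controls were DMSO with enzyme for no effect and no enzyme buffer wells for full effect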
Target sequence (Q9BQF6 706-1050 limits assumed): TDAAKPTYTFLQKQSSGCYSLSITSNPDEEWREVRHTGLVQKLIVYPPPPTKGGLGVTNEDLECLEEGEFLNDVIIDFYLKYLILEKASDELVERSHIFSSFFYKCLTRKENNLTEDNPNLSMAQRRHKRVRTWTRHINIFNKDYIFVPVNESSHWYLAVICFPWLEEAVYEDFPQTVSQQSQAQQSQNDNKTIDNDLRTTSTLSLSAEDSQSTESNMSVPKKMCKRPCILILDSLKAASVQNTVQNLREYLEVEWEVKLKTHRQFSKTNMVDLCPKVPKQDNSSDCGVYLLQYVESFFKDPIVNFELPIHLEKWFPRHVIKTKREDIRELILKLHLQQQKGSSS
SENP1 FRET inh = inhibitors of human SENP1 SUMO protease catalytic domain | hit rate 0.21% among 360,000 | recombinant SENP1 catalytic domain, CyPet-SUMO1-YPet FRET cleavage | inhibition, % at 10 µM;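 active = inhibition at least 30% at 10 µM, raw YFP signal under a set limit, fluorescence ratio 0.5 to 1.5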;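 note: 0% = enzyme with DMSO and 100% = no enzyme wells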
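Compound: 10 µM single point, 0.5% DMSO; Test system: hSENP1 catalytic domain, recombinant; Timing: 50 min reaction at room temperature; Technique: FRET, CFP and YFP emission; Control set: no-enzyme wells low, DMSO-plus-enzyme wells high control.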
SENP8 confirm = human SENP8 inhibition, confirmed | hit rate 40% among 6,200 | inhibition, % at 12.5 µM | Recombinant SENP8, Z-RLRGG-aminoluciferin luminescence, 60 min | shares compounds with SENP7 inh;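 active = mean inhibition across replicates above about 50%, limit read from the data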
SENP6 conf = confirmation of human SENP6 protease inhibitors; inhibition, % at 12.5 µM; shares compounds with SENP7 inh; recombinant SENP6, Z-RLRGG-aminoluciferin luminescence; hit rate 58% among 6,200
SENP7 conf = confirmation of human SENP7 protease inhibitors; inhibition, % at 12.5 µM; recombinant SENP7, Z-RLRGG-aminoluciferin luminescence, 40 min; shares compounds with SENP7 inh; hit rate 69% among 6,200
Casp3 select = selectivity test for SENP inhibitors: human caspase-3 inhibition | shares compounds with SENP7 inh | purified caspase-3, Z-DEVD-aminoluciferin luminescence, 60 min | inhibition, % at 12.5 µM | hit rate 60% among 6,200;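 active = mean inhibition above about 50%, limit read from the data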;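 note: plate controls were enzyme with DMSO for no effect and wells without caspase-3 for full effect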
Target sequence (P42574 28-227 limits assumed): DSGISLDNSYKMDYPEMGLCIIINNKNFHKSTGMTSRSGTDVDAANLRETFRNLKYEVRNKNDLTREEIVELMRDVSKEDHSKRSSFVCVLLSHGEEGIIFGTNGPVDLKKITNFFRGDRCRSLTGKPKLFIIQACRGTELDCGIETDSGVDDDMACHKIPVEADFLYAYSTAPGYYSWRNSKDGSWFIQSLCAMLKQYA
SENP luc ctr = counter-screen for SENP inhibitors: luminescence interference; AID 488919; hit rate 39% among 6,200; Pre-incubated SENP8/Z-RLRGG-aminoluciferin, luciferase luminescence interference; inhibition, % at 12.5 µM; shares compounds with SENP7 inh;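 active = mean inhibition above about 50% when retested at one dose, limit read from the data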;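 note: plate controls were DMSO wells with completed reaction for no effect and substrate without enzyme for full effect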
* hit, by the source's call; i = inactive; x = no result shown. This is a sample that favours compounds with a hit; in the whole collection about 2.5% have one here.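 Rule for the calls, unless noted: active = mean inhibition above about 50% in the one-dose retest (limit read from the data); inactive = the rest.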

SMILES	SENP8 block-1	SENP6 inh	SENP8 block-2	SENP7 inh	SENP1 FRET inh	SENP8 confirm	SENP6 conf	SENP7 conf	Casp3 select	SENP luc ctr
COCCn1c(N)c(C(=O)NCc2cccs2)c2nc3ccccc3nc21	-280.4	84.2*	87.2*	64.3*	-27.8	-7.8	3.2	-4.0	2.8	-4.2
O=C(Nc1cccnc1)c1cc2cc(Br)ccc2o1	5.1	91.4*	85.3*	92.5*	-0.5	88.7*	88.1*	100.1*	90.6*	31.7
CCCCc1ccc(-c2nc(-c3ccncc3)no2)cc1	0.4	20.6	83.0*	89.7*	1.6	10.9	10.6	8.8	-5.3	1.5
O=C(NCCSc1ccccc1)c1ccc(Br)cc1	15.3	67.6*	27.1	47.0	0.8	52.5*	48.8	75.9*	44.6	14.7
C=CCn1c(=S)sc2c(=O)[nH]cnc21	15.4	-4.3	2.5	-1.2	2.3	x	x	x	x	x
COc1ccc(N=C(C)C2=C(O)c3ccccc3C2=O)cc1	16.5	87.4*	73.0*	76.9*	3.1	30.1	73.9*	70.6*	39.1	11.7
c1ccc(Nc2ncnc3c2oc2ccccc23)cc1	-383.3	51.5*	13.7	35.9	-0.6	10.0	6.6	55.6*	37.3	14.3
CN(CC(=O)Nc1cccc(F)c1)C(=O)CCCN1C(=O)c2cccc3cccc(c23)C1=O	-212.1	-12.9	-16.5	-15.8	0.4	x	x	x	x	x
O=C(NC(=S)N1CCCCCC1)c1ccc(Cl)cc1Cl	5.3	-10.1	1.6	-0.8	-2.8	x	x	x	x	x
COC(=O)c1sccc1NC(=O)c1cccc(OC)c1	17.4	-4.4	-8.5	-11.3	2.9	x	x	x	x	x
COc1ccc(C(=O)c2coc3ccc(O)cc23)cc1	17.9	85.3*	80.3*	87.2*	1.5	79.5*	80.3*	97.8*	78.0*	60.9*
CSc1ncccc1C(=O)OCc1ccc([N+](=O)[O-])cc1	10.1	-1.4	-7.9	9.3	-0.3	x	x	x	x	x
COc1ccc(Nc2nc(C)cc(C)n2)cc1Cl	20.4	69.8*	39.1	66.6*	3.1	61.5*	58.6*	86.0*	67.8*	65.3*
CCOC(=O)C(=C1Nc2ccccc2N1)n1c(-c2cccnc2)nc2ccccc21	-224.0	x	x	x	-19.1	x	x	x	x	x
CCN(CC)c1ccc(NC(=O)COC(=O)/C=C/c2nc3ccccc3s2)cc1	3.5	-20.2	-0.5	-0.6	-0.4	x	x	x	x	x
COc1ccc(/C=C/C2=NN(C)C(=O)CC2)cc1	-1.7	78.4*	69.1*	83.4*	0.1	80.9*	79.9*	93.9*	92.6*	80.1*
CCOC(=O)N/N=C\c1ccc(OC(=O)c2ccc3c(c2)OCO3)cc1	8.8	66.3*	57.8*	72.0*	2.7	-13.8	-12.9	12.7	2.6	22.5
CN(C)c1ccc(/C=C/C(=O)c2ccc(O)cc2)cc1	-434.2	x	x	x	-25.8	x	x	x	x	x
COc1ccc(NC(=O)c2ccccn2)cc1	-0.1	93.8*	80.6*	91.2*	-1.0	84.8*	85.7*	98.4*	94.7*	85.2*
Cc1ccc(C)c(OCc2ccc(C(=O)Nc3ccc([N+](=O)[O-])cn3)o2)c1	10.6	-8.2	-5.5	3.7	-0.9	x	x	x	x	x
C/C(=N\OC(=O)c1ccc(C)cc1)c1c(C)nc2cc(C)ccn12	-69.2	-36.8	-13.4	-10.3	6.9	x	x	x	x	x
Cc1ccsc1/C=N/Nc1ccc(C(=O)O)cc1	-115.8	96.7*	96.2*	99.1*	-16.9	99.1*	100.3*	102.7*	97.7*	98.3*
Cc1nc(NC(=O)c2ccccc2)sc1C	6.1	89.5*	78.1*	91.9*	-0.8	90.2*	91.0*	100.5*	94.7*	89.2*
O=C(c1cccc(Br)c1)c1coc2ccc(O)cc12	17.5	86.4*	84.2*	72.2*	0.7	56.5*	73.3*	94.8*	50.6*	23.7
O=C(N/N=C/c1ccc(F)cc1)c1ccc(Br)cc1	10.5	0.8	-11.7	-3.8	-2.1	x	x	x	x	x
SMILES	SENP8 block-1	SENP6 inh	SENP8 block-2	SENP7 inh	SENP1 FRET inh	SENP8 confirm	SENP6 conf	SENP7 conf	Casp3 select	SENP luc ctr
Cc1noc(C)c1C(=O)OCC(=O)c1ccc[nH]1	10.8	-1.7	-1.8	5.3	-6.7	x	x	x	x	x
CC(=O)c1sc(NC(=O)c2ccccc2)nc1-c1ccccc1	0.5	75.1*	63.1*	61.4*	1.3	19.3	70.7*	88.4*	50.9*	53.6*
O=C(O)c1ccccc1N/N=C/c1cc(Br)cc(Br)c1O	4.7	101.9*	92.4*	8.6	-99.5	94.1*	97.5*	96.6*	69.9*	39.6
O=C(c1ccc([N+](=O)[O-])cc1)c1cc2ccc(O)cc2oc1=O	12.3	83.3*	77.9*	70.8*	-4.6	22.9	64.9*	5.5	70.7*	6.6
N/C(=N\OC(=O)CCCc1ccccc1)c1ccccn1	3.8	50.1*	12.3	36.8	2.3	27.5	27.6	72.6*	72.9*	53.9*
O=C(Cc1cc(=O)[nH][nH]1)N/N=C/c1c(F)cccc1Cl	17.5	8.8	1.6	2.6	-0.6	x	x	x	x	x
O=[N+]([O-])c1ccc(Cl)c(S(=O)(=O)Nc2cccc(-c3ccc(N4CCCC4)nn3)c2)c1	6.6	92.0*	86.3*	41.8	2.3	47.4	90.8*	97.7*	85.9*	13.1
CCC(C)c1ccc(NC(=O)c2cccs2)cc1 (stereo unspecified)	12.9	90.1*	86.5*	84.4*	3.9	92.4*	92.6*	99.1*	76.1*	82.2*
O=C(/C=C/c1cccc(Br)c1)c1ccc2c(c1)OCO2	3.1	76.1*	34.3	-32.8	0.0	4.2	4.8	-13.3	-12.7	9.5
CCCC(=O)Nc1nc2ccc(NC(=O)c3ccccc3F)cc2s1	11.8	7.2	-8.5	3.5	1.0	x	x	x	x	x
COc1ccc([N+](=O)[O-])cc1N(CC(=O)N1CCN(Cc2ccccc2)CC1)S(C)(=O)=O	8.6	9.8	-6.5	-9.9	1.8	x	x	x	x	x
COc1ccc(C2=CC(=O)C[C@H](c3ccc(F)cc3)C2)c(OC)c1	-101.9	2.0	0.5	-1.5	0.7	x	x	x	x	x
COc1ccc(CCCNC(=O)C2Cc3c(-c4ccc(NC(C)=O)cc4)ccnc3O2)cc1 (stereo unspecified)	0.3	x	x	x	1.0	x	x	x	x	x
COCCNC(=O)c1c(N)n(-c2ccccc2)c2nc3ccccc3nc12	-258.3	61.6*	39.4	0.3	-21.7	9.6	16.4	7.9	1.9	2.7
C/C(=N/NC(=O)CN1CCN(Cc2ccccc2Cl)CC1)c1ccncc1	15.1	-1.7	-0.3	0.5	0.4	x	x	x	x	x
O=S(=O)(c1cccc(-c2nc3n(n2)Cc2ccccc2-3)c1)N1CCCC1	10.4	-1.7	-12.8	-9.4	1.0	x	x	x	x	x
